Paper PMC8596596 (Journal of Clinical Pharmacology, 2021)
Values joined by “and” are separate entries in the source; they are usually repeats but may differ in a detail not shown here. Equal entries are not always repeated. Where two headings read alike, the source gives them in different places.

Legend:
healthy elderly subjects [1] = assay: Mismatch negativity auditory event-related potential; assay type: in vivo, human; conditions: vs placebo
Procedure, shortened: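 Passive auditory oddball while subjects watched a silent movie. 750 tones were given (600 frequent, 150 deviant), each 150 ms at 75 dB, at a fixed 2 Hz rate. Event-related potential recorded by EEG. Healthy elderly subjects received oral 2 or 4 mg or placebo in a crossover design with repeated postdose sessions. Compared with placebo by mixed-model analysis.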

healthy elderly subjects [2] = assay: Safety and tolerability; assay type: in vivo, human; conditions: 2 and 4 mg oral
Procedure, shortened: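 Safety was monitored through treatment-emergent adverse events, laboratory tests, vital signs and ECG during each period. Randomization gave the 4-mg dose only after the 2-mg study day had been completed. A snack was given within 30 minutes before dosing, and caffeine and nicotine were not allowed. Oral single doses with a 1-week washout.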

[3] = Plasma pharmacokinetics, noncompartmental analysis; assay type: in vivo; conditions: human, po
Procedure, shortened: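 K2-EDTA plasma underwent liquid-liquid extraction and LC-MS/MS: phenyl column, isocratic 0.025% NH4OH in 67% acetonitrile, positive MRM at m/z 312→143, deuterated internal standard. QC levels were 0.300, 1.50 and 8.00 ng/mL. Parameters were obtained by noncompartmental analysis.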

M4 mAChR = conditions: read-out: equilibrium dissociation constant [Kd] for M4; cited from earlier work
healthy elderly subjects [4] = assay: N-back task; assay type: in vivo, human; conditions: vs placebo
healthy elderly subjects [5] = assay: Pupillometry; assay type: in vivo, human
Procedure, shortened: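 Pupil images were taken with a digital camera and single flash. Pupil and iris diameters were measured horizontally in pixels, and the pupil/[…] diameter ratio was calculated for each eye. Oral 2 mg, 4 mg or placebo in a crossover design in healthy elderly subjects. Measured twice predose and at 1, 2.5, 4, 7 and 22 h. Mixed-model ANCOVA with baseline covariate against placebo.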

healthy elderly subjects [6] = assay: Visual analog scales; assay type: in vivo, human; conditions: both doses (2 and 4 mg)
Procedure, shortened: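 Bond and Lader visual analog scales rated alertness, mood and calmness, and nausea was rated on a 100-mm line. Oral 2 mg, 4 mg or placebo in a crossover design in healthy elderly subjects. Ratings were made repeatedly predose and up to 22 h postdose. Analysed by mixed-model ANCOVA with baseline covariate against placebo.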

[7] = cited from earlier work
healthy elderly subjects [8] = assay: Visual-verbal learning test; assay type: in vivo, human; conditions: 4 mg oral, vs placebo
Procedure, shortened: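 A 30-word list was presented. Immediate recall rounds assessed acquisition at 1.5 h postdose, followed by delayed recall and recognition. Subjects received oral 4 mg, 2 mg or placebo in a crossover design; single-occasion test. Analysed by mixed-model ANOVA with treatment and period as fixed factors and subject as random factor, comparing least-squares means with placebo.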

M2 mAChR = conditions: read-out: equilibrium dissociation constant [Kd] for M2; cited from earlier work
healthy elderly subjects [9] = assay: Saccadic and smooth pursuit eye movements; assay type: in vivo, human
Procedure, shortened: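 Subjects followed a horizontally moving target on a screen 58 cm away. The target moved continuously for smooth pursuit and jumped side to side for saccades, and movements were recorded by computer. Oral 2 mg, 4 mg or placebo in a crossover design in healthy elderly subjects; tests predose and at 1, 2.5, 4, 7 and 22 h. Mixed-model ANCOVA with baseline covariate.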

M3 mAChR = conditions: read-out: equilibrium dissociation constant [Kd] for M3; cited from earlier work
healthy elderly subjects [10] = assay: Body sway; assay type: in vivo, human; conditions: 22 hours postdose
Procedure, shortened: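 Crossover in healthy elderly subjects given oral 2 mg, 4 mg or placebo. Postural stability was measured with a body sway meter recording movement in a single plane over 2 minutes, with movements integrated. Measured twice predose and at 1, 2.5, 4, 7 and 22 h postdose. Analysis used mixed-model ANCOVA with time and treatment factors and the average baseline as covariate.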

healthy elderly subjects [11] = assay: Population PK-PD model; assay type: in vivo, human
M5 mAChR = conditions: read-out: equilibrium dissociation constant [Kd] for M5; cited from earlier work
healthy elderly subjects [12] = assay: Adaptive tracking test; assay type: in vivo, human; conditions: for decrease in mean adaptive tracking test performance: vs placebo
Procedure, shortened: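 Randomized, double-blind, placebo-controlled 3-way crossover in 12 subjects aged 65–80 years (MMSE ≥28). Single oral doses of 2 or 4 mg test compound or placebo, 1-week washout. Joystick pursuit task: the subject keeps a dot inside a randomly moving circle, whose speed rises with success and falls with failure. Tested twice predose and at 1, 2.5, 4, 7 and 22 h. Mixed-model ANCOVA with baseline covariate; least-squares means versus placebo.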

Population PK model = assay type: in vivo, human; conditions: oral
Procedure, shortened: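 Nonlinear mixed-effects modelling of plasma concentrations after oral 2 and 4 mg in healthy elderly subjects. 1-, 2- and 3-compartment models were explored, with or without absorption lag time and transit compartments. Between-subject and between-occasion variability were added bottom-up (P < .01). Age, sex, weight and BMI were tested as covariates (forward P < .01, backward P < .001). The final model had 2 compartments with linear elimination.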

healthy elderly subjects [13] = assay: Finger tapping test; assay type: in vivo, human; conditions: both doses (2 and 4 mg)
Procedure, shortened: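 Finger tapping with the index finger of the dominant hand on a computer space bar, as fast as possible. Each session had 5 trials of 10 s, and mean tapping rate and SD were analysed. Oral 2 mg, 4 mg or placebo in a crossover design; tests predose and at 1, 2.5, 4, 7 and 22 h. Mixed-model ANCOVA with baseline covariate.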

M1 mAChR = conditions: read-out: equilibrium dissociation constant [Kd] for M1; cited from earlier work
healthy subjects [14] = conditions: cited from earlier work
healthy subjects [15] = conditions: cited from earlier work; remark: listed apart in the source

OC(CCN1CCCCC1)(c1ccccc1)C1CC2C=CC1C2 (centres unmarked) [biperiden]
MMN latency at Fz, increase (healthy elderly subjects [1]; 2 mg oral): 12.1 milliseconds
MMN latency at Fz, increase (healthy elderly subjects [1]; 4 mg oral): 13.9 milliseconds
tolerability (healthy elderly subjects [2]): well tolerated
tolerability (healthy elderly subjects [2]; listed as Biperiden): very well tolerated
AUC(0-t) ([3]; 2 mg): 18.4 ng·h/mL
Cmax ([3]; 2 mg): 3.51 ng/mL
AUC(0-t) ([3]; 4 mg): 39.5 ng·h/mL
Cmax ([3]; 4 mg): 7.45 ng/mL
Tmax ([3]; 4 mg): 2 h
Kd (M4 mAChR): 2.4 ± 0.03 nM
n-back reaction time and accuracy, change (healthy elderly subjects [4]; 2 mg oral): No significant change
n-back 0-back condition reaction time, mean difference (healthy elderly subjects [4]; 4 mg oral): 37.2 milliseconds
n-back 1-back condition reaction time, mean difference (healthy elderly subjects [4]; 4 mg oral): 49.9 milliseconds
n-back 2-back condition accuracy, decrease (healthy elderly subjects [4]; 4 mg oral): 0.06
n-back task reaction time increase (healthy elderly subjects [4]; 4 mg oral): ≤ 50 millisecond
pupil/iris ratio left eye, mean difference (healthy elderly subjects [5]; 4 mg oral, vs placebo): 0.065
pupil/iris ratio right eye, mean difference (healthy elderly subjects [5]; 4 mg oral, vs placebo): 0.07341
pupil/iris ratio in both eyes, recovery (healthy elderly subjects [5]; 22 hours postdose): not normalized 22 hours postdose
VAS Bond and Lader subscales of mood, alertness, and calmness, change (healthy elderly subjects [6]): No significant changes
VAS nausea scores, change (healthy elderly subjects [6]): No significant changes
bioavailability ([7]; assumed, oral ref 18): approximately 33%
Tmax ([7]; postdose, as stated for previous studies): approximately 1 hour
VVLT second immediate recall round, fewer words recalled (healthy elderly subjects [8]): 2.5 words
VVLT third immediate recall round, fewer words recalled (healthy elderly subjects [8]): 2.9 words
Kd (M2 mAChR): 6.3 ± 0.5 nM
smooth pursuit, effect (healthy elderly subjects [9]; 2 mg oral, vs placebo): No significant effect
smooth pursuit decrease (healthy elderly subjects [9]; 4 mg oral, vs placebo): 3.55 percentage point
saccadic inaccuracy, peak velocity, or reaction time, effect (healthy elderly subjects [9]; both doses (2 and 4 mg) vs placebo): No significant effects
Kd (M3 mAChR): 3.9 ± 0.1 nM
body sway, recovery (healthy elderly subjects [10]): not normalized 22 hours postdose
adaptive tracking, linear concentration-effect slope (healthy elderly subjects [11]): −0.98 percentage point/ng/mL
n-back 0-back accuracy measure, drug effect (healthy elderly subjects [11]): No significant effect
n-back 0-back reaction time, Emax (healthy elderly subjects [11]): 288.5 milliseconds
n-back 0-back reaction time, Hill coefficient (healthy elderly subjects [11]): 2.25
n-back 1-back accuracy measure, linear drug effect slope (healthy elderly subjects [11]): -0.011 ng⁻¹ mL⁻¹
n-back 1-back reaction time, linear drug effect slope (healthy elderly subjects [11]): 16.18 ms/ng/mL
n-back 2-back reaction time, linear drug effect slope (healthy elderly subjects [11]): 11.08 ms/ng/mL
Kd (M5 mAChR): 6.3 ± 0.1 nM
decrease in mean adaptive tracking test performance (healthy elderly subjects [12]; 2 mg oral): 1.36 percentage point
adaptive tracking, change compared with placebo (healthy elderly subjects [12]; 4 mg oral): −2.1 percentage point
decrease in mean adaptive tracking test performance (healthy elderly subjects [12]; 4 mg oral): 2.10 percentage point and 2.1 percentage point
half-life (Population PK model; human, plasma): 29.5 h
Absorption rate constant (Population PK model; population PK estimate): 2.73 (BOV = 97.7%) /hour
Clearance (Population PK model; population PK estimate): 78.06 (IIV = 172%, BOV = 12%) L/h/F
Lag time (Population PK model; population PK estimate): 0.54 (BOV = 75%) hours
Volume of distribution—central (Population PK model; population PK estimate): 491.40 (IIV = 79.5%) L/F
tapping-test performance, change (healthy elderly subjects [13]): No significant changes
Kd (M1 mAChR): 0.48 ± 0.02 nM

NC(=O)C(c1ccccc1)(c1ccccc1)[C@@H]1CCN(CCc2ccc3c(c2)CCO3)C1 [darifenacin]
effect on body sway (healthy subjects [14]): increase body sway

CN1[C@@H]2C[C@@H](OC(=O)[C@H](CO)c3ccccc3)C[C@H]1[C@@H]1O[C@@H]12 [scopolamine]
peak saccadic velocity, effect (healthy subjects [15]): concentration‐related decrease
